Assay [1] deals with T1, Prostaglandin G/H synthase 1 (Ovis aries) (UniProt P05979).
T1 sequence (whole entry): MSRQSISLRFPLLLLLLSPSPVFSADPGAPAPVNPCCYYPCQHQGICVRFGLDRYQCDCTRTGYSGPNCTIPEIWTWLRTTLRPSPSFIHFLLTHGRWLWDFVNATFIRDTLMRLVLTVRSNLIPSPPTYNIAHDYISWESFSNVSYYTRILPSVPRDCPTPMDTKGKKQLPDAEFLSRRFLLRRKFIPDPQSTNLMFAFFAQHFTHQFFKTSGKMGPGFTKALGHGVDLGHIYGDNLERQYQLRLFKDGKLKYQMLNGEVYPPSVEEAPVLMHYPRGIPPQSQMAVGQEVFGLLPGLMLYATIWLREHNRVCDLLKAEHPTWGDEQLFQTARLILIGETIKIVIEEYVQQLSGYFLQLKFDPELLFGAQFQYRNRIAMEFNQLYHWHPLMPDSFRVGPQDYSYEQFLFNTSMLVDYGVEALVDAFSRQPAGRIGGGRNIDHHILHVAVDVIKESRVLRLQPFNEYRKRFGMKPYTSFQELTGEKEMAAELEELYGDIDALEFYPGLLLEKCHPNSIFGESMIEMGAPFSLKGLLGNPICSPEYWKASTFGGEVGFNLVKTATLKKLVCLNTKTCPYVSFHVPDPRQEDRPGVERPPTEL
Description: (§1) Inhibition of ovine COX1 using TMPD as substrate preincubated for 15 mins.

In assay [2] the target is T2, Prostaglandin G/H synthase 2 (Ovis aries) (UniProt P79208).
T2 sequence (whole entry): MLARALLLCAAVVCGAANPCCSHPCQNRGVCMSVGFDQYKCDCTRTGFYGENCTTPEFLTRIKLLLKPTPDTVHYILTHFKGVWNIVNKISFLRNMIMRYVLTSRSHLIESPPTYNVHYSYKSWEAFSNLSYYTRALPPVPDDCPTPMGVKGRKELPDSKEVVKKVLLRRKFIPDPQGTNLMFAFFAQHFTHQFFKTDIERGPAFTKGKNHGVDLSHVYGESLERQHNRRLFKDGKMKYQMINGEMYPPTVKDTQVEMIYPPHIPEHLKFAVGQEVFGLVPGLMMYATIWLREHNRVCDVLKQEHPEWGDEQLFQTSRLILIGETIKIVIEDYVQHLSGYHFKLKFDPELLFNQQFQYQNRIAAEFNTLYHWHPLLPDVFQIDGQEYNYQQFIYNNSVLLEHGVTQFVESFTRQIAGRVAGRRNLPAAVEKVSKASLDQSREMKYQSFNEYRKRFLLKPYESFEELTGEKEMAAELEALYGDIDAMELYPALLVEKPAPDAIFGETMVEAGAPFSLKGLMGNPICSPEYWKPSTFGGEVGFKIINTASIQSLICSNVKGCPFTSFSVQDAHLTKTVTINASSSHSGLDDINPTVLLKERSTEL
Description: Inhibition of ovine COX2 using TMPD as substrate at 300 uM preincubated for 15 mins.

Assay [3] can be described thus: Antiinflammatory activity in human monocytes assessed as inhibition of LPS-induced COX2 expression assessed per ug of protein at 100 uM after 20 hrs using rabbit polyclonal antibody IgG by SDS-PAGE analysis (reference value: 1.53 +/- 0.3 ng/ug). Format: functional, Monocyte. A digest of the protocol:
(§2)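 Isolated human monocytes (3 × 10⁶ cells/ml) treated 20 h with test agent or vehicle in the presence of LPS; unstimulated cells as control. Cells lysed; equal protein loads run on SDS-polyacrylamide gel and immunoblotted with rabbit polyclonal antibody to a human COX-2-specific sequence (band ~72 kDa); beta-actin as loading control. Three experiments; dose-response series used for IC50.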

In assay [4] the test system is Raji. Description: Inhibition of TPA-induced EBV-early antigen activation in human Raji cells. The format is cell-based. Particulars: human gammaherpesvirus 4, dose or concentration not given here.
For assay [5], the system named is HL-60. The assay can be described thus: Inhibition of superoxide radicals production in human HL60 cells. Format: functional.
The target in assay [6] is T3, Prostaglandin G/H synthase 2 (Homo sapiens) (UniProt P35354).
T3 sequence (whole entry): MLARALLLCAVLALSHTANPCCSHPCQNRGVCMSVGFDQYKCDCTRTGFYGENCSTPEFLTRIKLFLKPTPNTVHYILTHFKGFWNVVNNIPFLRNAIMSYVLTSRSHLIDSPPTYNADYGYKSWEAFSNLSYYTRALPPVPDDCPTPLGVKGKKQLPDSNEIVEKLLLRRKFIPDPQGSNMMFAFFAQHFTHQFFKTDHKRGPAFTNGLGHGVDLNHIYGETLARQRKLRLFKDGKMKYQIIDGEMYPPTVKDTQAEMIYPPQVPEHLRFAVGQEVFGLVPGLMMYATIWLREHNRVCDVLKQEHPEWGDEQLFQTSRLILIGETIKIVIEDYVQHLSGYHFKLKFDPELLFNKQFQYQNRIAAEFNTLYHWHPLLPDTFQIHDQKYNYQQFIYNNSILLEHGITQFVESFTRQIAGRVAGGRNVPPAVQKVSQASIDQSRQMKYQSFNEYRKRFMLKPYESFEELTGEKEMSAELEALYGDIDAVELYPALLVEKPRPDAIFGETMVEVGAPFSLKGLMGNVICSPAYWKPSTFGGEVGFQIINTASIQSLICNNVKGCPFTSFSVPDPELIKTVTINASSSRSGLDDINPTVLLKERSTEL
The assay can be described thus: Inhibition of COX2 promoter activity in human DLD1 cells at 100 uM. Format: cell-based. The following applies: DLD-1.

The nature of assay [7]: Antiinflammatory activity in human monocytes assessed as inhibition of LPS-induced COX2 expression at 25 uM after 20 hrs using rabbit polyclonal antibody IgG by Western blot analysis. The format is functional. The following applies: Monocyte. A digest of the protocol:
as §2

Assay [8] deals with T4, Prostaglandin G/H synthase 1 (Ovis aries, UniProt P05979).
T4 sequence (P05979 whole entry): T1 sequence (whole entry)
Described as §1.

Assay [9] concerns Monocyte. The assay can be described thus: Antiinflammatory activity in human monocytes assessed as inhibition of LPS-induced COX2 expression at 100 uM after 20 hrs using rabbit polyclonal antibody IgG by SDS-PAGE analysis. The format is functional, cell-based. Put shortly:
as §2

For assay [10], the system named is Monocyte. Description: Antiinflammatory activity in human monocytes assessed as inhibition of LPS-induced COX2 expression after 20 hrs using rabbit polyclonal antibody IgG by Western blot analysis. Format: functional, cell-based. Put shortly: as §2
Assay [11] is described as follows: Antiinflammatory activity in human monocytes assessed as inhibition of LPS-induced COX2 expression at 10 uM after 20 hrs using rabbit polyclonal antibody IgG by Western blot analysis. Format: functional. Particulars: Monocyte. Put shortly:
as §2
A general note: A western blot detects proteins with antibodies after separation by electrophoresis.

Assay [12] deals with Monocyte. Description: Antiinflammatory activity in human monocytes assessed as inhibition of LPS-induced COX2 expression at 100 uM after 20 hrs using rabbit polyclonal antibody IgG by Western blot analysis. Format: functional, cell-based. Put shortly:
as §2

Assay [13] deals with Monocyte. The assay can be described thus: Antiinflammatory activity in human monocytes assessed as inhibition of LPS-induced COX1 expression at 100 uM after 24 hrs using rabbit polyclonal antibody IgG by Western blot analysis. Format: functional, cell-based. A digest of the protocol:
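Isolated human monocytes (3 × 10⁶ cells/ml) incubated with LPS, vehicle or test agent; lysates immunoblotted with a specific anti-COX-1 antibody to assess COX-1-like immunoreactivity.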

Assay [14] relates to Monocyte. Description: Antiinflammatory activity in human monocytes assessed as inhibition of LPS-induced COX2 expression at 5 uM after 20 hrs using rabbit polyclonal antibody IgG by SDS-PAGE analysis. Format: functional, cell-based. A digest of the protocol: as §2

Calls of active or inactive are those of the source. No cut-off for these calls is given here.

Usually inhibition stands for the drop in the measured response relative to a control, in per cent. One may read the IC50 as the midpoint of a concentration-inhibition curve. A lower IC50 goes with higher potency.

As for `COc1cc(/C=C/C(=O)O)ccc1OCC=C(C)C` [BOROPINIC ACID], the inhibition entry in assay [1] and in [2] was “inactive” in each case. For the same compound, the Activity in assay [3] turned out to be 1.78 ng/µg.
On to `CC(C)=CCC/C(C)=C/COc1ccc(/C=C/C(=O)O)cc1`, for which the inhibition result in assay [1] and in [2] was “inactive” throughout. In addition, in [3], the Activity was found to be 1.7 ng/µg.
With `COC(=O)/C=C/c1ccc(OC/C=C(\C)CCC=C(C)C)c(OC)c1`, the inhibition in assay [4] was determined as 81%; in assay [6], 50%. For the same compound, the “inhibition (INH)” value in assay [5] is 35%.
Regarding `CC(C)=CCOc1ccc(/C=C/C(=O)O)cc1`, the inhibition at 25 µM in assay [7] worked out at 13%. In assay [8], this compound yielded an IC50 of 35.1 µM. Further, the inhibition result in assay [9] is “Active”. For the same compound, the inhibition in assay [2] was 74%; in assay [10], “Dose-dependent effect”.
Regarding `COc1cc(/C=C/C(=O)O)ccc1OC/C=C(\C)CCC=C(C)C`, the IC50 in [8] was 54.2 µM. Further, the inhibition at 10 µM in assay [11] was determined as 20%. The inhibition entry in [9] is “Active”. Moreover, the results for the inhibition in [2] and in [10] were 97.5% and “Dose-dependent effect”, respectively.
In the case of `CC(C)=CCC/C(C)=C/COc1ccc(/C=C/C(=O)O)cc1Cl`, the inhibition result in assay [12], in assay [1], in [13] and in assay [2] was “inactive” each time.
Consider `CC(C)=CCC/C(C)=C/COc1ccc(/C=C/C(=O)O)cc1C`, for which the inhibition result in [12], in assay [1], in assay [13] and in assay [2] was “inactive” in each case.
With `CC(C)=CCOc1ccc(/C=C/C(=O)O)cc1C`, the inhibition result in assay [12], in assay [1], in [13] and in [2] was “inactive” in each case.
Consider `C[C@@H]1C[C@H]2[C@@H]3CCC4=CC(=O)C=C[C@]4(C)[C@@]3(F)[C@@H](O)C[C@]2(C)[C@@]1(O)C(=O)CO`, for which the inhibition entry in assay [14] is “Active”.
Take `CC(C)=CCOc1ccc(/C=C/C(=O)O)cc1Cl`: the inhibition entry in assay [12], in assay [1], in assay [13] and in assay [2] was “inactive” in each case.
As to `CCOC(=O)/C=C/c1ccc(OC/C=C(\C)CCC=C(C)C)c(OC)c1`, the inhibition in [4] came out at 78%. Also, the “inhibition (INH)” value in [5] is 45%.

Source of the values: ChEMBL document CHEMBL1833952, “Inhibition of COX-1 activity and COX-2 expression by 3-(4'-geranyloxy-3'-methoxyphenyl)-2-trans propenoic acid and its semi-synthetic derivatives” (Bioorg Med Chem Lett, 2011).
